Data on 1 compound can be found in ChEMBL document CHEMBL4007402 (J Med Chem, 2017).

Data set [1] can be described thus: Cmax in Sprague-Dawley rat at 10 mg/kg, po up to 24 hrs. The format is ADME, organism-based. Set-up: dose 10 mg/kg, route oral. The settings on record: in vivo. The gist of the method: (§1)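 Sprague Dawley rats given a single i.v. dose of 1 mg/kg or an oral dose of 10 mg/kg. Plasma AUC(0-t), AUC(0-∞), MRT(0-t), T1/2, Tmax and Cmax were derived and reported as mean±SD.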

Data set [2] has as its target Platelet-derived growth factor receptor beta (Homo sapiens) (UniProt P09619). Nature of the data set: Inhibition of recombinant TEL-fused PDGFR-beta (unknown origin) expressed in mouse BAF3 cells assessed as growth inhibition after 72 hrs by CellTiter-Glo or CCK-8 assay. The format is cell-based. The gist of the method: (§2)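 Isogenic murine BaF3 cells transformed with TEL-fused kinases, whose proliferation depends on the fused kinase, were used. Parental BaF3 cells served as the general selectivity counter-screen. The anti-proliferative read-out was reported as GI50.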
For orientation: Cellular ATP, detected with luciferase, serves as a proxy for viable cell number.

The target in data set [3] is Tyrosine-protein kinase ABL1 (Homo sapiens) (UniProt P00519). Nature of the data set: Inhibition of recombinant TEL-fused ABL (unknown origin) expressed in mouse BAF3 cells assessed as growth inhibition after 72 hrs by CellTiter-Glo or CCK-8 assay. The format is cell-based. The gist of the method: as §2
Chain of Tyrosine-protein kinase ABL1 (Homo sapiens) (P00519 whole entry, the tested form may be a part): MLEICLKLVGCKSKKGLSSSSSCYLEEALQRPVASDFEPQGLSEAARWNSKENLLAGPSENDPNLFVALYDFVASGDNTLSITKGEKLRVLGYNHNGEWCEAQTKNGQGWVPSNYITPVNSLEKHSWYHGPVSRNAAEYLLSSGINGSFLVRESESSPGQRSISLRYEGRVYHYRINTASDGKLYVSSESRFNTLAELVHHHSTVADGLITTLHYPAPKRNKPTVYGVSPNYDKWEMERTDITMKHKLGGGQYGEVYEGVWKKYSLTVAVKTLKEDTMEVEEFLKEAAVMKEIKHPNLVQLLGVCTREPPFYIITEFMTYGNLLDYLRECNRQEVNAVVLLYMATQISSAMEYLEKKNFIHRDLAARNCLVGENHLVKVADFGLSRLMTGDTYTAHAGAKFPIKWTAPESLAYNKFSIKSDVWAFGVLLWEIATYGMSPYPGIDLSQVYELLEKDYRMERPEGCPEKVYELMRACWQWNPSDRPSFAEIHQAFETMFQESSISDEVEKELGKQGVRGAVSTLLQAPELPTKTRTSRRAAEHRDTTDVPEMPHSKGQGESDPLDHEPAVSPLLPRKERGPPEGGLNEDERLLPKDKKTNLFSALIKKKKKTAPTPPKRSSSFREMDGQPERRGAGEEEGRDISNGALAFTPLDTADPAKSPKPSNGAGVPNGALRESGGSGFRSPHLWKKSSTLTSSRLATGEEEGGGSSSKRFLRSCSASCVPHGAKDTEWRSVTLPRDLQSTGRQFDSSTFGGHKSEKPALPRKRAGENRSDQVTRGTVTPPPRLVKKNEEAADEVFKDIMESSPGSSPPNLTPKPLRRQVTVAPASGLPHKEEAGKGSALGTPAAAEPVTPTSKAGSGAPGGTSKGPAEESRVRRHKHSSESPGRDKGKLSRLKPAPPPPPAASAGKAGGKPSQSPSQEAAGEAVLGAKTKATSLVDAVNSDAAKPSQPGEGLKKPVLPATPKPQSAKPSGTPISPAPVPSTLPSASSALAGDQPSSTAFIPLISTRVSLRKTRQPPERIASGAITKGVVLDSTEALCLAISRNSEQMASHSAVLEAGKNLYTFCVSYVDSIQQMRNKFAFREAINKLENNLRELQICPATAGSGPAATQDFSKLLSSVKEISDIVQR
Data set [4] concerns the target T1, Epithelial discoidin domain-containing receptor 1 (Homo sapiens, UniProt Q08345). Nature of the data set: Binding affinity to human DDR1 (565 to 876 amino acid residues) expressed in bacterial expression system assessed as percent control number at 1 uM by KINOMEscan assay. An outline of the steps:
(§3)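 KINOMEscan competition binding panel of 468 kinases, with the compound tested at 1 µM. Binding is expressed as percent of control relative to DMSO.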

In data set [5] the target is Receptor-type tyrosine-protein kinase FLT3 (Homo sapiens) (UniProt P36888). Nature of the data set: Inhibition of recombinant TEL-fused FLT3 (unknown origin) expressed in mouse BAF3 cells assessed as growth inhibition after 72 hrs by CellTiter-Glo or CCK-8 assay. The format is cell-based. An outline of the steps:
as §2

Data set [6] can be described thus: AUC (0 to infinity) in Sprague-Dawley rat at 1 mg/kg, iv up to 8 hrs. The format is ADME, organism-based. Set-up: dose 1 mg/kg, route intravenous, time infinity. The note with it: in vivo. The gist of the method: as §1
The nature of data set [7]: Mean residence time (0 to t) in Sprague-Dawley rat at 1 mg/kg, iv. The format is ADME, organism-based. The note with it: in vivo. The gist of the method:
as §1

Data set [8] has as its system 5637. Nature of the data set: Growth inhibition of human 5637 cells after 72 hrs by CellTiter-Glo or CCK-8 assay. The format is functional. The settings on record: Homo sapiens, 5637, 72 h.
Data set [9] has as its system EJ. Nature of the data set: Growth inhibition of human EJ cells after 72 hrs by CellTiter-Glo or CCK-8 assay. The format is functional.
Data set [10] in a line: AUC (0 to t) in Sprague-Dawley rat at 10 mg/kg, po up to 24 hrs. Set-up: time < 24 hr, dose 10 mg/kg, route oral. The note with it: in vivo. The format is ADME, organism-based. An outline of the steps: as §1
The nature of data set [11]: Growth inhibition of CHO cells after 72 hrs by CellTiter-Glo or CCK-8 assay. The note with it: chinese hamster. The format is cell-based, Cricetulus griseus.
Data set [12] has as its target Platelet-derived growth factor receptor alpha (Homo sapiens) (UniProt P16234). Briefly: Inhibition of recombinant TEL-fused PDGFR-alpha (unknown origin) expressed in mouse BAF3 cells assessed as growth inhibition after 72 hrs by CellTiter-Glo or CCK-8 assay. The format is cell-based. An outline of the steps:
as §2

The test system of data set [13] is CWR22R. Briefly: Growth inhibition of human 22Rv1 cells after 72 hrs by CellTiter-Glo or CCK-8 assay. The format is functional. The note with it: 22Rv1, 72 h.
In data set [14] the target is Mitogen-activated protein kinase 14 (Homo sapiens, UniProt Q16539). Nature of the data set: Binding affinity to full length human p38alpha (1 to 360 amino acid residues) expressed in bacterial expression system assessed as percent control number at 1 uM by KINOMEscan assay. An outline of the steps: as §3
Chain of Mitogen-activated protein kinase 14 (Q16539 whole entry, the tested form may be a part): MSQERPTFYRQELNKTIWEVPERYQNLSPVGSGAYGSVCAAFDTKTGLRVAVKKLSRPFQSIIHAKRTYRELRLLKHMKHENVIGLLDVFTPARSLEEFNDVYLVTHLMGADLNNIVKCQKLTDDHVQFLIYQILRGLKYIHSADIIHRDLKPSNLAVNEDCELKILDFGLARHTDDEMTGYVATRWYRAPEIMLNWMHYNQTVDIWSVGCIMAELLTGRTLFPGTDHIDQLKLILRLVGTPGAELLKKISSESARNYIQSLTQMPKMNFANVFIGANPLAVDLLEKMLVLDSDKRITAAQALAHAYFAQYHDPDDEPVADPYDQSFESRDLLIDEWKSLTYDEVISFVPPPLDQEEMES
A short description of data set [15]: Mean residence time (0 to t) in Sprague-Dawley rat at 10 mg/kg, po. The settings on record: in vivo. The format is ADME, organism-based. The gist of the method: as §1
The nature of data set [16]: Tmax in Sprague-Dawley rat at 10 mg/kg, po. The format is ADME, organism-based. The settings on record: in vivo. An outline of the steps:
as §1

The target in data set [17] is T2, Tyrosine-protein kinase JAK3 (Homo sapiens) (UniProt P52333).
T2 sequence (whole entry): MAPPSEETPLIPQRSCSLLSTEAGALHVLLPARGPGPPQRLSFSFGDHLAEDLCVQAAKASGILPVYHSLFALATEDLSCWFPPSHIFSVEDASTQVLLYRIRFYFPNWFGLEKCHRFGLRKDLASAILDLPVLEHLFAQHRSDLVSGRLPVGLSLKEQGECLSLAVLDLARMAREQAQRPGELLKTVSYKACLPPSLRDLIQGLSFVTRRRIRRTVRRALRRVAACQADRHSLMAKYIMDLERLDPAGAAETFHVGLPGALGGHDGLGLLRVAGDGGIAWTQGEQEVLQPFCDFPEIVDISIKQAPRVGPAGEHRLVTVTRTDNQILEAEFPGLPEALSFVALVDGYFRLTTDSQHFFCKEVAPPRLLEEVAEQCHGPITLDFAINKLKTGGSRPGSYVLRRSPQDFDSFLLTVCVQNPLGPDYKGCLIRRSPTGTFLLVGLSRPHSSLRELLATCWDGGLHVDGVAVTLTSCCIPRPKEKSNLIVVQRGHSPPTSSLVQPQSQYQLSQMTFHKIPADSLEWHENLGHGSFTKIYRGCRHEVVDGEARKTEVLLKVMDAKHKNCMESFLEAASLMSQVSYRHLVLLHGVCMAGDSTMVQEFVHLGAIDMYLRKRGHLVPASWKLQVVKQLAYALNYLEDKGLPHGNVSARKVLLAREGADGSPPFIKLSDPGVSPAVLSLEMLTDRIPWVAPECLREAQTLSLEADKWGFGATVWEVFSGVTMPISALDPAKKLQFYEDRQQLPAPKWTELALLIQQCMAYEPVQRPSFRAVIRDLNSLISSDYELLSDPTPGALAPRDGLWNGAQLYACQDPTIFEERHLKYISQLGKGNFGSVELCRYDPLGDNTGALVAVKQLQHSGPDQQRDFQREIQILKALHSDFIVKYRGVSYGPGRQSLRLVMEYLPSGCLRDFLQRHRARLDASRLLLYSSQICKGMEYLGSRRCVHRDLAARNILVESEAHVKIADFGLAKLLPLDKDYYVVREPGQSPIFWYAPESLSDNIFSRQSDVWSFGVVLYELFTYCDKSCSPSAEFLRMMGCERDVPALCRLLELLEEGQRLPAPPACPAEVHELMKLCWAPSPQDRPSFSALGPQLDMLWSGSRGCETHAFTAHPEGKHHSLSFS
Briefly: Inhibition of recombinant TEL-fused JAK3 (unknown origin) expressed in mouse BAF3 cells assessed as growth inhibition after 72 hrs by CellTiter-Glo or CCK-8 assay. The format is cell-based. The gist of the method: as §2

Data set [18] is described as follows: Growth inhibition of human bladder cancer cells after 72 hrs by CellTiter-Glo or CCK-8 assay. The format is functional. The settings on record: Bladder cancer cell.
The nature of data set [19]: Tmax in Sprague-Dawley rat at 1 mg/kg, iv. The format is ADME, organism-based. The note with it: in vivo. An outline of the steps:
as §1

Data set [20] deals with ACHN. Briefly: Growth inhibition of human ACHN cells after 72 hrs by CellTiter-Glo or CCK-8 assay. The format is functional.
Data set [21] addresses T1, Epithelial discoidin domain-containing receptor 1. Nature of the data set: Inhibition of human GST-tagged DDR1 catalytic domain expressed in baculovirus expression system by LanthaScreen assay.
Data set [22] can be described thus: Half-life in Sprague-Dawley rat at 1 mg/kg, iv. The format is ADME, organism-based. The settings on record: in vivo. The gist of the method:
as §1

Data set [23] addresses Tyrosine-protein kinase ABL1 (Homo sapiens) (UniProt P00519). Briefly: Inhibition of human nonphosphorylated ABL1 (229 to 512 amino acid residues) expressed in mammalian expression system assessed as remaining activity at 1 uM by KINOMEscan assay relative to control. An outline of the steps:
as §3

The nature of data set [24]: AUC (0 to infinity) in Sprague-Dawley rat at 10 mg/kg, po up to 24 hrs. The format is ADME, organism-based. Also on record: dose 10 mg/kg, time infinity, route oral. The settings on record: in vivo. The gist of the method:
as §1

T1 sequence (Q08345 whole entry, the tested form may be a part): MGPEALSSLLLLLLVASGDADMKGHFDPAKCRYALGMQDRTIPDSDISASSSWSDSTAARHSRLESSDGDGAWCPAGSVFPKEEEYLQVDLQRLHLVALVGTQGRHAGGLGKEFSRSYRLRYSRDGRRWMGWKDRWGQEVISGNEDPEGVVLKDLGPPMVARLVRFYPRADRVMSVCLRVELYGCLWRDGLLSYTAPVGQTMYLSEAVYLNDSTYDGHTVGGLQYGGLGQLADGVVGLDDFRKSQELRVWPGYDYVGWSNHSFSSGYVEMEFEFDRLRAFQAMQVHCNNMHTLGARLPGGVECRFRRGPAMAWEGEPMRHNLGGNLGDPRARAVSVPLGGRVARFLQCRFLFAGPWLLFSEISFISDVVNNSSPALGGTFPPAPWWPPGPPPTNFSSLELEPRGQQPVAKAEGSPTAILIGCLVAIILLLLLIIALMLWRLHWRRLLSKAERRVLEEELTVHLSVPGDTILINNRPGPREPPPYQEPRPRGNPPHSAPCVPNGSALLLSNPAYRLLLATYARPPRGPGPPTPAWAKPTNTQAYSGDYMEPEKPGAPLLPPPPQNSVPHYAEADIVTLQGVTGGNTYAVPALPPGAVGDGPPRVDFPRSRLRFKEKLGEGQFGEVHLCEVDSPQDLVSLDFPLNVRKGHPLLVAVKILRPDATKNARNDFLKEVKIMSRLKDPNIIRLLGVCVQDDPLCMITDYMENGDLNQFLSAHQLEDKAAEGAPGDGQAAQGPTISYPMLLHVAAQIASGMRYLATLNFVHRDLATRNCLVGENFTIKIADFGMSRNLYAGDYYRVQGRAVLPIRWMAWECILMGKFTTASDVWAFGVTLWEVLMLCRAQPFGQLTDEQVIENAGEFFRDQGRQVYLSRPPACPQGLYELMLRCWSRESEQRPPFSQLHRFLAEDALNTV
Chain of Platelet-derived growth factor receptor beta (Homo sapiens) (P09619 whole entry, the tested form may be a part): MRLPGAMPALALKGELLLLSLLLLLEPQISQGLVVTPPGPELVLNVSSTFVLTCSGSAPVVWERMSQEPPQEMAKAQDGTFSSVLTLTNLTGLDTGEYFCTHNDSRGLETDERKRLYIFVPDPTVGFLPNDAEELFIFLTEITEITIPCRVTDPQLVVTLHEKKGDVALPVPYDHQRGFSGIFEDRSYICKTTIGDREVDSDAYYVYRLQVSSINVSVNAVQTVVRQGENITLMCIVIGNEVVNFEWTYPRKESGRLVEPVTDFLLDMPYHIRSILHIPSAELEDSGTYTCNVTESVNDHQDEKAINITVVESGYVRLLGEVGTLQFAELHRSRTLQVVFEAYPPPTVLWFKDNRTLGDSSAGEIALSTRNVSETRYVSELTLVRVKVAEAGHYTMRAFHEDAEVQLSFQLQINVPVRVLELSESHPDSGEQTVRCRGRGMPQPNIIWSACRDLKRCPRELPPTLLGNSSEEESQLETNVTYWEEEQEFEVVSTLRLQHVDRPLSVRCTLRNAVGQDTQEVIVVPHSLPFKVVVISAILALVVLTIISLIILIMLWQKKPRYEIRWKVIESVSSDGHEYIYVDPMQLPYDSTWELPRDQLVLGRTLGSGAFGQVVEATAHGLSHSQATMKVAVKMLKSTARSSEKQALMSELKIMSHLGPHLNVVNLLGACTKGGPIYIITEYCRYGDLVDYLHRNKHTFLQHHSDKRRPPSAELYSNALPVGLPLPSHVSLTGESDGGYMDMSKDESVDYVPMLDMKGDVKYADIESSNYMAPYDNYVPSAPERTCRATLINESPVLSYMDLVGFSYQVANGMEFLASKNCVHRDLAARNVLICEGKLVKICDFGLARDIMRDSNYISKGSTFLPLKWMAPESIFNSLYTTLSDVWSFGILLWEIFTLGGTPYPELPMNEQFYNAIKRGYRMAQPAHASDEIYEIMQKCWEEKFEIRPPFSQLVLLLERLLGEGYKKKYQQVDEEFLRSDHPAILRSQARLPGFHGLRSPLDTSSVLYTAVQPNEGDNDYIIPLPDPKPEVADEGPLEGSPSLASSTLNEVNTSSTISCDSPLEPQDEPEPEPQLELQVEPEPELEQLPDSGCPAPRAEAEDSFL
Chain of Receptor-type tyrosine-protein kinase FLT3 (Homo sapiens) (P36888 whole entry, the tested form may be a part): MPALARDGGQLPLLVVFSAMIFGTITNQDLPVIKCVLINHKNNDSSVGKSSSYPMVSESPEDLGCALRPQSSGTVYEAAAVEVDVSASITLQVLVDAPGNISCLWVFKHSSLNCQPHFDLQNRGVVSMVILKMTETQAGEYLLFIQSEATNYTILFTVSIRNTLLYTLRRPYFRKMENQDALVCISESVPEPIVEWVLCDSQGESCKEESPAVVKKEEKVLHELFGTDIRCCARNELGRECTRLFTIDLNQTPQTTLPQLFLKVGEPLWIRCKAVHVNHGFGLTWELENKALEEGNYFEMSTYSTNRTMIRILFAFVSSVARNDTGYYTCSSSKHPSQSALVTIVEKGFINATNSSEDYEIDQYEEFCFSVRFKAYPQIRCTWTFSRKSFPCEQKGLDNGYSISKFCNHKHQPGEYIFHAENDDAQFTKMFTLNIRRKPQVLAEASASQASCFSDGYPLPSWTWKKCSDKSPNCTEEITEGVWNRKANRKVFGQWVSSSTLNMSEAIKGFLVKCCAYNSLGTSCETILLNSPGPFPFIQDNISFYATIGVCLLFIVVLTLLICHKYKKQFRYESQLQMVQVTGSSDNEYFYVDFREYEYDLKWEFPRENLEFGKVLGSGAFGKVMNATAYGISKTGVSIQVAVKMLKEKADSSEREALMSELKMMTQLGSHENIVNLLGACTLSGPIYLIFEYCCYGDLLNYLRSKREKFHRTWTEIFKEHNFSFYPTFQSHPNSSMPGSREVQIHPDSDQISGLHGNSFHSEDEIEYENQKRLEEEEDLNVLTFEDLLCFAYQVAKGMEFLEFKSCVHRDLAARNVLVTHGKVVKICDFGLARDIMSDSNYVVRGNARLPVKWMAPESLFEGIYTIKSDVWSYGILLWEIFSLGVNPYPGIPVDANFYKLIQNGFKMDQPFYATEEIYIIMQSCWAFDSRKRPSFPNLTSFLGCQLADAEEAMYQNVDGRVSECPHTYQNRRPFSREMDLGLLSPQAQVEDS

One may read the Cmax as the highest concentration seen after dosing. One may read the GI50 as the concentration that inhibits growth by half. What is called AUC(0-inf) is the area under the concentration-time curve extrapolated to infinity. Usually MRT last stands for the average time that molecules of a dose stay in the body. Broadly, the AUC(0-t) is exposure summed from dosing to a finite time, without extrapolation to infinity. One may read the Tmax as the time at which the peak concentration occurs. What is called IC50 is the point on the concentration scale where inhibition reaches its midpoint. The low end stands for inhibition by little substance, the high end for a need for much substance. A word on the half-life: it is the time in which the quantity being followed falls by half. The low end stands for rapid decline, the high end for slow decline. In data set [1], `C=CC(=O)Nc1cc(Nc2ncc(C(=O)Nc3cc(NC(=O)c4cc(OC)c(OC)c(OC)c4)ccc3C)c(NC)n2)ccc1C` gave a Cmax of 5.58 ng/mL. The GI50 in [2] is 0.91 µM; in data set [3], 2.56 µM; in data set [5], more than 10 µM; in data set [8], more than 10 µM; in [9], more than 10 µM; in data set [12], 0.67 µM. The GI50 was 3.45 µM in [13], more than 10 µM in data set [17], 8.87 µM in data set [18] and 4.93 µM in [20]. For the same compound, the figures for the Activity in data set [4], in data set [14] and in [23] were 0.05%, 0% and 0.7%, respectively. For the same compound, the total exposure AUC(0-inf) was 1390 ng·h/mL in data set [6] and 27.6 ng·h/mL in data set [24]. Further, the MRT last in data set [7] was found to be 13.4 min; in data set [15], 166 min. In data set [10], the AUC(0-t) at 24 h amounted to 13.4 ng·h/mL. In data set [11], this compound returned a GI50 at 72 h of more than 10 µM. In addition, the results for the Tmax in data set [16] and in [19] were 11.4 min and 1.02 min, respectively. The compound further gave an IC50 in data set [21] of 0.265 µM. The half-life in data set [22] was 48 min.
